Reference: ChEMBL document CHEMBL1125204, “Synthesis and biological activity of sinefungin analogues” (J Med Chem, 1991)

Legend:
Leishmania donovani [1] = assay: (§1) Apparent kinetic activity measured for protein carboxyl methyltransferase in Leishmania donovani promastigotes; type: organism-based
Method in brief: (§2)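 Cell-free extracts of L. donovani promastigotes (strain LRC L-52) assayed for S-adenosylmethionine:protein-carboxyl methyltransferase activity, with α-globulin as the methyl-accepting substrate. Kinetic constants came from Lineweaver–Burk plots and were expressed as a Ki/Km ratio. Protein was measured by the Bradford dye-binding method against a bovine serum albumin standard.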

Leishmania donovani [2] = assay: Thymidine uptake and incorporation in Leishmania donovani promastigotes measured in the TCA insoluble material at a concentration 23.3 uM.; type: functional
Method in brief: (§3)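 Promastigotes at 5×10^8 cells/mL in DMEM/RPMI/FCS medium at 26 °C, equilibrated 3–4 h, then exposed 4 h to compound alone or with 0.026 μM sinefungin. Labelled 1 h with 2.5 μCi/mL [methyl-3H]thymidine and washed in cold PBS. Uptake taken from cold TCA-soluble fraction, incorporation from TCA-insoluble fraction. Protein measured by Lowry method.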

Leishmania donovani [3] = assay: Thymidine uptake and incorporation in Leishmania donovani promastigotes measured in the TCA soluble material at a concentration 11.6 uM.; type: functional; method in brief: as §3
Leishmania donovani [4] = assay: Cell growth of Leishmania donovani promastigotes measured at 0h of 0.26 uM sinefungin treatment before compound (260 uM) addition.; type: functional
Method in brief: (§4)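 L. donovani LRC L-52 promastigotes, 0.5×10^6 in 500 μL, grown at 26 °C in 45% DMEM/45% RPMI 1640 (25 mM HEPES pH 7.4) with 10% heat-inactivated FCS. Compounds in water added with 0.26 μM sinefungin. Duplicate wells beside untreated cultures; hemacytometer counts; growth inhibition expressed as % of untreated.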

Leishmania donovani [5] = assay: Thymidine uptake and incorporation in Leishmania donovani promastigotes measured in the TCA soluble material at a concentration 23.3 uM in the presence of sinefungin (0.026 uM).; type: functional; method in brief: as §3
Leishmania donovani [6] = assay: Cell growth of Leishmania donovani promastigotes measured at 24 hr of 0.26 uM sinefungin treatment before compound (260 uM) addition.; type: functional; method in brief: as §4
Leishmania donovani [7] = assay: Cell growth of Leishmania donovani promastigotes measured at 48 hr of 0.26 uM sinefungin treatment before compound (260 uM) addition.; type: functional; method in brief: as §4
Leishmania donovani [8] = assay: Cell growth of Leishmania donovani promastigotes measured at 16h of 0.26 uM sinefungin treatment before compound (260 uM) addition.; type: functional; method in brief: as §4
Leishmania donovani [9] = assay: Thymidine uptake and incorporation in Leishmania donovani promastigotes measured in the TCA insoluble material at a concentration 11.6 uM.; type: functional; method in brief: as §3
[10] = It is the ratio of Ki value to that of Km.; type: ADME
Method in brief: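 Ki/Km ratio for protein-carboxyl methyltransferase in cell-free promastigote extracts, α-globulin as substrate. Ki and Km read from Lineweaver–Burk plots.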

Leishmania donovani [11] = assay: Thymidine uptake and incorporation in Leishmania donovani promastigotes measured in the TCA soluble material at a concentration 23.3 uM.; type: functional; method in brief: as §3
Leishmania donovani [12] = assay: Thymidine uptake and incorporation in Leishmania donovani promastigotes measured in the TCA insoluble material at a concentration 23.3 uM in the presence of sinefungin (0.026 uM).; type: functional; method in brief: as §3
Leishmania donovani [13] = assay: Thymidine uptake and incorporation in Leishmania donovani promastigotes measured in the TCA insoluble material at a concentration 11.6 uM in the presence of sinefungin (0.026 uM).; type: functional; method in brief: as §3
Leishmania donovani [14] = assay: Thymidine uptake and incorporation in Leishmania donovani promastigotes measured in the TCA insoluble material at a concentration 130 uM in the presence of sinefungin (0.026 uM).; type: functional; method in brief: as §3
Leishmania donovani [15] = assay: Cell growth of Leishmania donovani promastigotes measured at 48 hr of 0.26 uM sinefungin treatment before compound (130 uM) addition.; type: functional; method in brief: as §4
Leishmania donovani [16] = assay: Thymidine uptake and incorporation in Leishmania donovani promastigotes measured in the TCA soluble material at a concentration 130 uM in the presence of sinefungin (0.026 uM).; type: functional; method in brief: as §3
Leishmania donovani [17] = assay: Cell growth of Leishmania donovani promastigotes measured at 0h of 0.26 uM sinefungin treatment before compound (130 uM) addition.; type: functional; method in brief: as §4
Leishmania donovani [18] = assay: Cell growth of Leishmania donovani promastigotes measured at 24 hr of 0.26 uM sinefungin treatment before compound (130 uM) addition.; type: functional; method in brief: as §4
Leishmania donovani [19] = assay: Thymidine uptake and incorporation in Leishmania donovani promastigotes measured in the TCA soluble material.; type: functional; method in brief: as §3
Leishmania donovani [20] = assay: Cell growth of Leishmania donovani promastigotes measured at 0h of 0.26 uM sinefungin treatment before compound addition.; type: functional; method in brief: as §4
Leishmania donovani [21] = assay: Thymidine uptake and incorporation in Leishmania donovani promastigotes measured in the TCA insoluble material.; type: functional; method in brief: as §3
Leishmania donovani [22] = assay: Thymidine uptake and incorporation in Leishmania donovani promastigotes measured in the TCA insoluble material in the presence of sinefungin (0.026 uM).; type: functional; method in brief: as §3
Leishmania donovani [23] = assay: Thymidine uptake and incorporation in Leishmania donovani promastigotes measured in the TCA soluble material in the presence of sinefungin (0.026 uM).; type: functional; method in brief: as §3
Leishmania donovani [24] = assay: Cell growth of Leishmania donovani promastigotes measured at 24 hr of 0.26 uM sinefungin treatment before compound (148 uM) addition.; type: functional; method in brief: as §4
Leishmania donovani [25] = assay: Cell growth of Leishmania donovani promastigotes measured at 0h of 0.26 uM sinefungin treatment before compound (148 uM) addition.; type: functional; method in brief: as §4
Leishmania donovani [26] = assay: Thymidine uptake and incorporation in Leishmania donovani promastigotes measured in the TCA insoluble material at a concentration 1.25 uM.; type: functional; method in brief: as §3
Leishmania donovani [27] = assay: Thymidine uptake and incorporation in Leishmania donovani promastigotes measured in the TCA soluble material at a concentration 1.25 uM in the presence of sinefungin (0.026 uM).; type: functional; method in brief: as §3
Leishmania donovani [28] = assay: Thymidine uptake and incorporation in Leishmania donovani promastigotes measured in the TCA insoluble material at a concentration 1.25 uM in the presence of sinefungin (0.026 uM).; type: functional; method in brief: as §3
Leishmania donovani [29] = assay: Thymidine uptake and incorporation in Leishmania donovani promastigotes measured in the TCA soluble material at a concentration 1.25 uM.; type: functional; method in brief: as §3
Leishmania donovani [30] = assay: Thymidine uptake and incorporation in Leishmania donovani promastigotes measured in the TCA soluble material at a concentration 2.1 uM.; type: functional; method in brief: as §3
Leishmania donovani [31] = assay: Thymidine uptake and incorporation in Leishmania donovani promastigotes measured in the TCA insoluble material at a concentration 2.1 uM in the presence of sinefungin (0.026 uM).; type: functional; method in brief: as §3
Leishmania donovani [32] = assay: Thymidine uptake and incorporation in Leishmania donovani promastigotes measured in the TCA soluble material at a concentration 2.1 uM in the presence of sinefungin (0.026 uM).; type: functional; method in brief: as §3
Leishmania donovani [33] = assay: Thymidine uptake and incorporation in Leishmania donovani promastigotes measured in the TCA insoluble material at a concentration 2.1 uM.; type: functional; method in brief: as §3
Leishmania donovani [34] = assay: Cell growth of Leishmania donovani promastigotes measured at 0h of 0.26 uM sinefungin treatment before compound (156 uM) addition.; type: functional; method in brief: as §4
Leishmania donovani [35] = assay: Cell growth of Leishmania donovani promastigotes measured at 48 hr of 0.26 uM sinefungin treatment before compound (156 uM) addition.; type: functional; method in brief: as §4
Leishmania donovani [36] = assay: Cell growth of Leishmania donovani promastigotes measured at 24 hr of 0.26 uM sinefungin treatment before compound (156 uM) addition.; type: functional; method in brief: as §4
Leishmania donovani [37] = assay: as §1; type: ADME, organism-based; conditions: in vitro; method in brief: as §2

For Nc1ncnc2c1ncn2[C@@H]1O[C@H](CC(N)CCCC(O)CO)[C@@H](O)[C@H]1O (stereo partly specified), the Ki (Leishmania donovani [1]) was 446 µM, the Thymidine uptake (Leishmania donovani [2]) was 4079585 c.p.m. (mg of protein)-1 and the Thymidine uptake (Leishmania donovani [3]) was 823954 c.p.m. (mg of protein)-1. The Cell growth (Leishmania donovani [4]) was 100%, the Thymidine uptake (Leishmania donovani [5]) was 1230950 c.p.m. (mg of protein)-1 and the Cell growth (Leishmania donovani [6]) was 59%. For the same compound, the Cell growth (Leishmania donovani [7]) was 41%, the Cell growth (Leishmania donovani [8]) was 92% and the Thymidine uptake (Leishmania donovani [9]) was 3148603 c.p.m. (mg of protein)-1. The Ratio [10] was 8.3, the Thymidine uptake (Leishmania donovani [11]) was 1020493 c.p.m. (mg of protein)-1 and the Thymidine uptake (Leishmania donovani [12]) was 3097327 c.p.m. (mg of protein)-1. For the same compound, the Thymidine uptake (Leishmania donovani [13]) was 3391425 c.p.m. (mg of protein)-1.
In the case of C=CCCCC(N)C[C@H]1OC(n2cnc3c(N)ncnc32)[C@H](O)[C@@H]1O (stereo partly specified), the Thymidine uptake (Leishmania donovani [14]) is reported as 2880449 c.p.m. (mg of protein)-1, the Ki (Leishmania donovani [1]) is reported as 877 µM and the Cell growth (Leishmania donovani [15]) is reported as 41%. For the same compound, the Thymidine uptake (Leishmania donovani [16]) was 1703083 c.p.m. (mg of protein)-1, the Ratio [10] was 15.9 and the Cell growth (Leishmania donovani [17]) was 97%. For the same compound, the Cell growth (Leishmania donovani [18]) was 65%.
For Nc1ncnc2c1ncn2C1O[C@H](C[C@@H](N)CC[C@@H](N)C(=O)O)[C@@H](O)[C@H]1O (stereo partly specified), the Thymidine uptake (Leishmania donovani [19]) was 1741329 c.p.m. (mg of protein)-1, the Cell growth (Leishmania donovani [20]) was 15% and the Thymidine uptake (Leishmania donovani [21]) was 956745 c.p.m. (mg of protein)-1. For the same compound, the Thymidine uptake (Leishmania donovani [22]) was 2197110 c.p.m. (mg of protein)-1 and the Thymidine uptake (Leishmania donovani [23]) was 1583862 c.p.m. (mg of protein)-1.
In the case of NCCC(CN)C[C@H]1OC(n2cnc3c(N)ncnc32)[C@H](O)[C@@H]1O (stereo partly specified), the Ki (Leishmania donovani [1]) is reported as 1120 µM, the Cell growth (Leishmania donovani [24]) is reported as 80% and the Cell growth (Leishmania donovani [25]) is reported as 93%. It also gave a Ratio [10] of 23.3.
With Nc1ncnc2c1ncn2[C@@H]1O[C@H](CC(N)CCCC(=O)O)[C@@H](O)[C@H]1O (stereo in doubt; 3a) the Ki (Leishmania donovani [1]) was 165 µM, the Ratio [10] was 3 and the Thymidine uptake (Leishmania donovani [26]) was 1772064 c.p.m. (mg of protein)-1. The Thymidine uptake (Leishmania donovani [27]) was 1556483 c.p.m. (mg of protein)-1, the Thymidine uptake (Leishmania donovani [28]) was 1459000 c.p.m. (mg of protein)-1 and the Thymidine uptake (Leishmania donovani [29]) was 1499100 c.p.m. (mg of protein)-1.
With Nc1ncnc2c1ncn2[C@@H]1O[C@H](CC(N)CCCC(=O)O)[C@@H](O)[C@H]1O (stereo in doubt; 3b) the Ki (Leishmania donovani [1]) was 380 µM, the Thymidine uptake (Leishmania donovani [30]) was 1161185 c.p.m. (mg of protein)-1 and the Thymidine uptake (Leishmania donovani [31]) was 1861835 c.p.m. (mg of protein)-1. The Thymidine uptake (Leishmania donovani [32]) was 1973260 c.p.m. (mg of protein)-1, the Ratio [10] was 6.9 and the Thymidine uptake (Leishmania donovani [33]) was 3284127 c.p.m. (mg of protein)-1.
For Nc1ncnc2c1ncn2[C@@H]1O[C@H](CC2CCNC2)[C@@H](O)[C@H]1O (stereo in doubt; 6a), the Ki (Leishmania donovani [1]) was 103 µM, the Cell growth (Leishmania donovani [34]) was 83% and the Cell growth (Leishmania donovani [35]) was 37%. For the same compound, the Ratio [10] was 2.1 and the Cell growth (Leishmania donovani [36]) was 74%.
Nc1ncnc2c1ncn2[C@@H]1O[C@H](CC2CCNC2)[C@@H](O)[C@H]1O (stereo in doubt; 6b) showed a Ki (Leishmania donovani [1]) of 140 µM and a Ratio [10] of 2.9.
Compound C[S+](CC[C@H](N)C(=O)[O-])C[C@H]1O[C@@H](n2cnc3c(N)ncnc32)[C@H](O)[C@@H]1O (stereo partly specified) [ADEMETIONINE] has a Km (Leishmania donovani [37]) of 55 µM.
With Nc1ncnc2c1ncn2[C@@H]1O[C@H](CSCC[C@H](N)C(=O)O)[C@@H](O)[C@H]1O [S-ADENOSYLHOMOCYSTEINE] the Ki (Leishmania donovani [1]) was 7.2 µM and the Ratio [10] was 0.13.
